Measured values from different studies.
Compare with care: the assays were run in different laboratories.
CDK9 with cyclin T1: Cyclin-dependent kinase 9, with cyclin T1 (CDK9, Homo sapiens, UniProt P50750)
CDK9: Cyclin-dependent kinase 9 (CDK9, Homo sapiens, UniProt P50750)
CDK9 with cyclin K: Cyclin-dependent kinase 9, with cyclin K (CDK9, Homo sapiens, UniProt P50750)

| Structure (SMILES) | target | test | setting | measurement | result |
| --- | --- | --- | --- | --- | --- |
| Cc1ccc(-n2nc(C(C)(C)C)cc2NC(=O)Nc2ccc(OCCN3CCOCC3)c3ccccc23)cc1 | CDK9 with cyclin T1 | enzyme activity, inhibitor | 10 µM | inhibition | -17% |
| CO[C@@H](C)c1c(Nc2ccc([C@H](N(C)C(=O)C3CCS(=O)(=O)CC3)C(F)(F)F)cc2)cnc2cc(Cl)nn12 | CDK9 | cell-free assay, competition with immobilised ligand | 1 µM | remaining binding | 85% |
| Nc1nc(Nc2ccc(S(N)(=O)=O)cc2)sc1C(=O)c1ccccc1[N+](=O)[O-] | CDK9 | enzyme activity, inhibitor | 0.1 µM | inhibition | 90 to 93% |
| CCC(=O)N[C@@H]1CC[C@H](C(=O)N(C)c2ccc(-c3nc4ccccc4o3)cc2)C1 | CDK9 | cell-free assay, competition with immobilised ligand | 1 µM | remaining binding | 100% |
| O=C1Nc2ccc(Cl)cc2C1=Cc1cc(Cl)c(O)c(Cl)c1 | CDK9 with cyclin K | cell-free assay | 0.5 µM | remaining signal | 79.4% |
| CCc1ccccc1C(=O)Nc1n[nH]c2c(C)c(F)c(C3C(C#N)=C(C)N(C)C(C)=C3C#N)cc12 | CDK9 | cell-free assay, competition with immobilised ligand | 1 µM | remaining binding | 94% |
| CS(=O)(=O)CCNCc1ccc(-c2ccc3ncnc(Nc4ccc(OCc5cccc(F)c5)c(Cl)c4)c3c2)o1 | CDK9 with cyclin K | cell-free assay | 0.5 µM | remaining signal | 103% |
| Cc1cc(NC(=O)c2cccc(S(F)(F)(F)(F)F)c2)cc(-n2ccn3nc(-c4cccnc4)cc23)c1 | CDK9 | cell-free assay, competition with immobilised ligand | 1 µM | remaining binding | 100% |
| c1ccc(CNc2nc(N3CCOc4ccccc43)nc3c2CCCC3)cc1 | CDK9 | target engagement in cells, inhibitor, chemoproteomics | 20 mM | inhibition | -15.3% |
| CCOc1cc(-c2nncn2C)ccc1Nc1ncc2cc(C)nc(NCC(C)(C)C)c2n1 | CDK9 with cyclin K | cell-free assay, TR-FRET | 1 µM | inhibition | ≤ 15% |
| COc1cc(/C=C/C(=O)CC(=O)/C=C/c2ccc(O)c(OC)c2)ccc1O | CDK9 with cyclin T1 | enzyme activity, inhibitor | 1 µM | activity vs control | 88% |
| O=C1NC(=O)c2cc(Nc3ccc(F)cc3)c(Nc3ccc(F)cc3)cc21 | CDK9 with cyclin K | cell-free assay | 0.5 µM | remaining signal | 90.8% |
| c1ccc(N2CCN(Cc3nc4ccccc4[nH]3)CC2)nc1 | CDK9 | binding, competition with immobilised ligand | 1 µM | remaining binding | 100% |
| COc1cc(-c2cc(-c3ccc(N4CCNCC4)cc3)cnc2C)cc(OC)c1OC | CDK9 with cyclin T1 | enzyme activity, inhibitor | 0.1 µM | inhibition | 3% |
| CC(C)(C)c1nc2c(s1)c1nc(N)ncc1c1ccc(NS(=O)(=O)c3c(F)cccc3F)c(F)c12 | CDK9 with cyclin K | enzyme activity, inhibitor, radiometric | 1 µM | remaining activity | 93% |
| CCOC(=O)c1cc2cc(-c3cc(C(=O)NCc4ccc(C(=O)O)cc4)nn3C)ccc2[nH]1 | CDK9 | cell-free assay, competition with immobilised ligand | 0.1 µM | remaining binding | 97% |

| Structure (SMILES) | target | test | setting | measurement | result |
| --- | --- | --- | --- | --- | --- |
| COc1cccc2c(NCc3ccccc3)nc(-n3c(N)nc4ccccc43)nc12 | CDK9 | target engagement in cells, inhibitor, chemoproteomics | 20 mM | inhibition | -14.5% |
| N#CCCc1ccc2c(c1)-c1[nH]c3ccc([N+](=O)[O-])cc3c1CC(=O)N2 | CDK9 with cyclin K | cell-free assay | 0.5 µM | remaining signal | 23.7% |
| CCCOc1ccc(OC)c(F)c1C(=O)c1ccc(C(=O)N[C@@H]2CNC[C@H]2NC(=O)c2ccc3[nH]ncc3c2)cc1 | CDK9 with cyclin T1 | enzyme activity, inhibitor | 10 µM | remaining activity | 101% |
| Cc1ccc(NC(=O)c2ccc(CN3CCN(C)CC3)cc2)cc1Nc1nc(-c2cccnc2)cs1 | CDK9 with cyclin T1 | cell-free assay | 0.5 µM | remaining signal | 99.2% |
| O=C1CCc2cc(Nc3cc(OC4CCOCC4)c([N+](=O)[O-])cc3Cl)ccc2N1 | CDK9 | cell-free assay, competition with immobilised ligand | 1 µM | remaining binding | 97% |
| Nc1ncnc2occ(-c3ccc(NC(=O)Nc4cc(C(F)(F)F)ccc4F)cc3)c12 | CDK9 | cell-free assay, inhibitor | 20 µM | remaining signal | 0.15% |
| CC(C)(C)c1nc(-c2cccc(NS(=O)(=O)c3c(F)cccc3F)c2F)c(-c2ccnc(N)n2)s1 | CDK9 with cyclin T1 | enzyme activity, inhibitor, radiometric | 1 µM | remaining activity | 106% |
| CNC(=O)c1cc(Oc2ccc(NC(=O)Nc3ccc(Cl)c(C(F)(F)F)c3)cc2)ccn1 | CDK9 with cyclin T1 | enzyme activity, inhibitor | 10 µM | inhibition | -6% |
| Cc1ccc(Nc2nccc(N(C)c3ccc4c(C)n(C)nc4c3)n2)cc1S(N)(=O)=O | CDK9 with cyclin K | enzyme activity, inhibitor | 0.5 µM | remaining activity | 92.7% |
| Cc1cc(NC(=O)c2cccc3cc(-c4cccc5[nH]nc(N)c45)ccc23)ccc1F | CDK9 with cyclin T1 | enzyme activity, inhibitor | 0.1 µM | activity vs control | 106% |
| Cc1cc(-n2nc(Cc3cc(F)cc(C(F)(F)F)c3)nc2C)ccc1C(N)=O | CDK9 | cell-free assay, competition with immobilised ligand | 1 µM | remaining binding | 100% |
| CN(C)C1CCN(CC#Cc2nn(C3CCCC3)c3nc(NCc4ccccc4)ncc23)C1 (centres unmarked) | CDK9 with cyclin T1 | enzyme activity, inhibitor, FRET | 10 µM | inhibition | -12% |
| CS(=O)(=O)Nc1cccc(-c2csc(NC(=O)CSc3nc4nccnc4c(=O)n3CCc3ccccc3)n2)c1 | CDK9 with cyclin K | enzyme activity, inhibitor | 10 µM | inhibition | -1% |
| CN1CC(Oc2cnc(C#N)cc2-c2ccn3nc(NC(=O)C4CC4)cc3c2)C1 | CDK9 with cyclin T1 | enzyme activity, inhibitor | 1 µM | inhibition | -15% |
| COc1cc(Nc2cnc(C#N)c(O[C@H](C)CN(C)C)n2)ncc1-c1cnn(C)c1 | CDK9 with cyclin T1 | enzyme activity, inhibitor, radiometric | 1 µM | remaining activity | 84% |
| CCN(CC)CCNC(=O)c1c(C)[nH]c(/C=C2\C(=O)Nc3ccc(F)cc32)c1C | CDK9 with cyclin T1 | enzyme activity, inhibitor | 10 µM | inhibition | 37% |
